Source: ChEMBL document CHEMBL1142606, “Antibiotic bisanthraquinones produced by a streptomycete isolated from a cyanobacterium associated with Ecteinascidia turbinata” (J Nat Prod, 2006)

What was measured:
Enterococcus faecalis = assay: Antibacterial activity against vancomycin-resistant Enterococcus faecalis ATCC 51299 after 18 hrs by broth dilution assay; type: functional, organism-based; details: ATCC 51299, 18 h
Outline: (§1)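 Broth dilution; MRSA ATCC 43300 in trypticase soy medium, VRE ATCC 51299 in brain heart infusion medium. Cultures grown 14 h on rotary shaker at 38 °C, diluted to A600 0.04-0.06, then further 10-fold, dispensed to microtiter wells. Compounds tested in dilution series, ten replicates each; growth read as A600 after 18 h; IC50 reported.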

[1] = Cytotoxicity against human HCT 116 cells; type: functional, cell-based
Staphylococcus aureus = assay: Antibacterial activity against methicillin-resistant Staphylococcus aureus ATCC 43300 after 18 hrs by broth dilution assay; type: functional, organism-based; details: ATCC 43300, 18 h; outline: as §1

| Structure (SMILES) | IC50 (Enterococcus faecalis) | IC50 [1] | IC50 (Staphylococcus aureus) |
| --- | --- | --- | --- |
| Cc1cc(O)c2c(c1)C(=O)c1ccc3c(c1C2=O)O[C@@]12O[C@@H](C)[C@@]4(O)C31C(=C(O)C[C@@]4(C)O)C(=O)c1c(O)cccc12 (stereo partly specified) | 12 µM | 5.6 µM | 0.36 µM |
| Cc1cc(O)c2c(c1)C(=O)c1ccc3c(c1C2=O)O[C@@]12O[C@@H](C)[C@H]4C31C(=C(O)C[C@@]4(C)O)C(=O)c1c(O)cccc12 (stereo partly specified) | 2 µM | 3.3 µM | 0.15 µM |
| CN(C)[C@@H]1C(O)=C(C(N)=O)C(=O)[C@@]2(O)C(O)=C3C(=O)c4c(O)cccc4[C@@](C)(O)[C@H]3C[C@@H]12 [TETRACYCLINE] | 0.7 mg/L | – | 0.2 mg/L |
| CC1=CC(O)=C2C(=O)c3c(O)cccc3[C@@]34Oc5c(ccc6c5C(=O)c5c(O)cc(C)cc5C6=O)C23[C@@H]1[C@H](C)O4 (stereo partly specified) | 130 µM | 6.6 µM | 31 µM |
